According to ChEMBL document CHEMBL3124905, “Isothiocoumarin-3-carboxylic acid derivatives: synthesis, anticancer and antitrypanosomal activity evaluation” (Eur J Med Chem, 2014):

How the values were obtained:
Type in all cases: functional
[1] = test system: Trypanosoma brucei brucei; assay: Antitrypanosomal activity against bloodstream form of Trypanosoma brucei brucei strain 90-13 assessed as inhibition of parasite growth at 10 ug/ml after 72 hrs by resazurin reduction test; settings: strain 90-13, 72 h
Method in brief: (§1)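 Trypanosoma brucei brucei 90-13 bloodstream forms, grown in HMI9 with 10% FCS at 37 °C under 5% CO2. Log-phase parasites were seeded at 10^5 cells/mL with or without inhibitor, with stocks prepared in DMSO. After 72 h, resazurin was added and fluorescence was read at 530/590 nm after a further 4 h. Percent growth inhibition was calculated versus drug-free parasites, with DMSO as control.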

[2] = test system: Trypanosoma brucei brucei; assay: Antitrypanosomal activity against bloodstream form of Trypanosoma brucei brucei strain 90-13 assessed as inhibition of parasite growth at 1 ug/ml after 72 hrs by resazurin reduction test; settings: strain 90-13, 72 h; method in brief: as §1
MDA-MB-435 = assay: Growth inhibition of human MDA-MB-435 cells after 48 hrs by SRB assay; settings: MDA-MB-435, 48 h
Method in brief: (§2)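 NCI five-dose assay against the ~60-cell-line panel (nine cancer types). Tenfold dilutions from 10−4 to 10−8 M were used with continuous 48-h exposure and SRB absorbance readout. Percent growth was computed from time-zero, control and treated absorbances. GI50 is the concentration giving 50% lower net protein increase than controls. Values not reached are reported as beyond the tested range.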

KM12 = assay: Growth inhibition of human KM12 cells after 48 hrs by SRB assay; settings: KM12, 48 h; method in brief: as §2
SR = assay: Growth inhibition of human SR cells after 48 hrs by SRB assay; settings: for TGI: read-out: pTGI (converted)
Method in brief: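 NCI ~60-cell-line five-dose screen. Cells were preincubated 24-48 h, then given compound at 10-fold dilutions from 10^-4 to 10^-8 M with 48 h continuous exposure. SRB protein stain was read by absorbance at time zero, in untreated control and with drug. GI50 was derived from [(Ti-Tz)/(C-Tz)]x100=50, TGI from Ti=Tz, and LC50 from [(Ti-Tz)/Tz]x100=-50.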

CCRF-CEM = assay: Growth inhibition of human CCRF-CEM cells after 48 hrs by SRB assay; method in brief: as §2
[3] = Growth inhibition of human HOP92 cells after 48 hrs by SRB assay; settings: HOP-92, 48 h; for TGI: read-out: pTGI (converted); method in brief: as §2
SF-268 = assay: Anticancer activity against human SF268 cells assessed as cell growth at 100 uM after 48 hrs by SRB assay; settings: SF-268, 48 h, read-out: Activity
Method in brief: (§3)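 NCI one-dose primary screen on a three-line panel (breast MCF7, lung NCI-H460, CNS SF-268). Cells were inoculated and preincubated 24–48 h, then exposed to a single concentration of 10−4 M for 48 h. The endpoint was sulforhodamine B protein staining, and results are expressed as percent growth relative to untreated control cells. Negative values denote cytotoxicity.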

MCF7 = assay: Anticancer activity against human MCF7 cells assessed as cell growth at 100 uM after 48 hrs by SRB assay; settings: MCF7, 48 h, read-out: Activity; method in brief: as §3
NCI-H460 = assay: Anticancer activity against human NCI-H460 cells assessed as cell growth at 100 uM after 48 hrs by SRB assay; settings: NCI-H460, 48 h, read-out: Activity; method in brief: as §3
Malme-3M = assay: Growth inhibition of human MALME-3M cells after 48 hrs by SRB assay; method in brief: as §2

SMILES	inhibition at 10 µg/mL [1]	inhibition at 1 µg/mL [2]	growth at 100 µM (SF-268)	growth at 100 µM (MCF7)	growth at 100 µM (NCI-H460)	further results
CCOC(=O)c1cc2ccccc2c(=O)s1	-3.91%	35.8%	–	–	–	–
COc1ccc2cc(C(=O)Nc3ccc(O)cc3)sc(=O)c2c1OC	–	–	–	–	–	GI50 (MDA-MB-435): 18.6 µM; TGI (MDA-MB-435; read-out: pTGI (converted)): 77.6 µM; GI50 (KM12): 26.3 µM; TGI (KM12; read-out: pTGI): > 100 µM; GI50 (SR): 3.47 µM; TGI (SR): 42.7 µM; GI50 (CCRF-CEM): 5.62 µM; TGI (CCRF-CEM; read-out: pTGI (converted)): > 100 µM; GI50 [3]: 17.8 µM; TGI [3]: 95.5 µM
O=C(O)c1cc2ccccc2c(=O)s1	0.05%	16.8%	–	–	–	–
O=C(Nc1cccc(C(F)(F)F)c1)c1cc2ccccc2c(=O)s1	-7.12%	5.78%	–	–	–	–
NS(=O)(=O)c1ccc(NC(=O)c2cc3ccccc3c(=O)s2)cc1	–	–	–	–	–	GI50 (SR): 31.6 µM; TGI (SR): > 100 µM
O=C(c1cc2ccccc2c(=O)s1)N1CCOCC1	8.15%	8.13%	111%	114%	109%	–
COc1ccc2cc(C(=O)Nc3ccccc3C(F)(F)F)sc(=O)c2c1OC	2.91%	6.86%	107%	99%	90%	–
COc1ccc2cc(C(=O)N3CCCCCC3)sc(=O)c2c1OC	–	–	–	–	–	GI50 (Malme-3M): 34.7 µM; TGI (Malme-3M; read-out: pTGI (converted)): > 100 µM; GI50 [3]: 2.75 µM; TGI [3]: 8.13 µM
O=C(Nc1ccccc1)c1cc2ccccc2c(=O)s1	–	–	83%	78%	75%	–
COC(=O)c1cc2ccc(OC)c(OC)c2c(=O)s1	–	–	113%	108%	82%	–
